A selection: hits, their analogues and other compounds. The true share with any hit is near 3.7%.
CHOP UPR activ – apoptotic UPR (CHOP) activation; AID 449763; CHO-CHOP luciferase reporter, luminescence; percent of tunicamycin response over DMSO baseline; 330,000 compounds, 0.34% hits; activation, % at 10 µM;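 active = at 10 µM dose, activation of 40% or more, normalized to positive control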;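 note: 100% = tunicamycin at 10 µg/mL and 0% = DMSO alone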
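Evaluation: % reporter activation, DMSO baseline versus tunicamycin full activation; System: CHO-CHOP luciferase reporter cell line; Input: 500 cells/well; Incubation: 6 h compound treatment, 37 °C; Measured by: Steady-Glo luciferase luminescence; Dosing: one dose, 10 µM in 0.5% DMSO; Buffer or medium: F12 medium, 10% FBS; Benchmarks: positive tunicamycin 10 µg/mL, negative DMSO alone.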
Mdm2-MdmX inh – human Mdm2/MdmX binding inhibition | SaOS-2 split-luciferase Mdm2/MdmX complementation, luminescence | inhibition, % at 8 µM | 330,000 compounds, 3% hits | AID 485346;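 active = inhibition of at least 50% at 8 µM in the primary screen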
B2AR ag – activates human beta-2 adrenergic receptor causing internalization. P07550. Am2.2-beta2AR cells, FAP receptor internalization, flow cytometry. response, % (no concentration beside the values). 340,000 compounds, 0.43% hits. AID 504454;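 active = response above a set limit, near 3 SD of response in nonfluorescent compounds, cut at about 42% in these data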
Target sequence (P07550 whole entry, looked up): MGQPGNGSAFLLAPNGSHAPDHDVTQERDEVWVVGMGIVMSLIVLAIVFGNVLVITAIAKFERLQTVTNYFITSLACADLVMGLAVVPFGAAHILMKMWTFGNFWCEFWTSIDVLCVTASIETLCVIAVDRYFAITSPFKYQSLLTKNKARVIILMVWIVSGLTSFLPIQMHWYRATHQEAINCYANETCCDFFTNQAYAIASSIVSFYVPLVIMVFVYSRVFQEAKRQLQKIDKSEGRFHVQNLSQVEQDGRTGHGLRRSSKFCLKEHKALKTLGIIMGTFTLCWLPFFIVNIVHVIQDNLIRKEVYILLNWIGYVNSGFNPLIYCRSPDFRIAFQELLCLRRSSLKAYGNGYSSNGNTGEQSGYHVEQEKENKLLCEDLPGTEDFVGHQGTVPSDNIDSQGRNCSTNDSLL
XBP1 UPR activ – activators of adaptive arm of unfolded protein response (XBP1). CHO-XBP1 luciferase reporter, IRE1-XBP1 UPR activation, luminescence; percent of tunicamycin response, DMSO as zero. activation, % at 20 µM. 330,000 compounds, 0.33% hits;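 active = versus positive control, 20 µM dose yields 30% or more activation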;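 note: 100% = tunicamycin at 10 µg/mL and 0% = DMSO only wells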
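assay system = CHO-XBP1 luciferase reporter cells | amount = 1000 cells/well | buffer or medium = F12 plus 10% FBS | compound dosing = single point, 20 µM final compound, 1% DMSO | incubation = 16-18 h cell attachment at 37 °C, then 6 h compound exposure | detection = Steady-Glo luminescence read | controls = tunicamycin 10 µg/mL and vehicle-only wells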
Dynein transport – blocks dynein driven cargo transport along microtubules; 3617.4 mouse cells, GR-EGFP nuclear translocation imaging; test concentration mostly 20 µM; stimulated with dexamethasone, 1 µM; stronger effect = lower value; 220,000 compounds, 0.47% hits; z-score, hits read low;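 active = plate z-score of nuclear minus cytoplasmic receptor signal below a set negative limit, without overly bright fluorescence or cell loss, cut at about -3.5 in these data, passing the limit was not always enough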;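 note: z-score of nuclear minus cytoplasmic ring GR-EGFP intensity difference per well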
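Buffer or medium: tetracycline-free induction medium containing charcoal-stripped FBS / Reagent: dexamethasone agonist, 1.0 µM final, for 30 min / Technique: automated 10x imaging of fixed Hoechst-stained cells / Times: induction 48 h, compound 1 h, agonist 30 min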
Mdm2 ligase inh – inhibitors of human Mdm2 E3 ubiquitin ligase; cell-based MDM2 ubiquitination luciferase reporter, 2 h; 0 = plate control, 100 = twice control, blank-subtracted; 210,000 compounds, 0.11% hits; AID 1230; signal enhancement, % at 5 µM; Q00987;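 active = signal enhancement of 30% or more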;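 note: luminescence tracks abundance of the self-degrading MDM2-luciferase fusion protein; higher signal means inhibition of MDM2 E3 ligase activity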
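System: stable MDM2–luciferase fusion reporter cells / Input: 2000 cells seeded into each well / Schedule: 4 h settle plus 2 h compound, 37 °C / Compound: single-point 5 µM / Buffer or medium: cells held in DMEM / Benchmarks: control and blank well means / Evaluation: percent signal gain over controls, blank-subtracted / Measured by: luciferase luminescence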
Mdm2 MdmX conf – confirmation of human Mdm2/MdmX interaction inhibitors | AID 489028 | 10,000 compounds, 55% hits | Mdm2-MdmX binding, luminescent assay | shares compounds with Mdm2-MdmX inh | inhibition, % at 8 µM; in the data active = inhibition above about 40%
Full FLuc ctr – inhibits full-length luciferase, flagging false Mdm2/MdmX hits | shares compounds with Mdm2-MdmX inh | SaOS-2 full-length luciferase counterscreen, luminescence | inhibition, % at 8 µM | 6,200 compounds, 77% hits;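 active = mean inhibition at 8 µM reaching about 37%, which flags the compound as non-specific, limit read from the data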;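 note: p53-null SaOS-2 cells with luciferase driven by a doxycycline-inducible promoter; compound on cells about two nights before reading with doxycycline added after day one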
* = called active by the depositor; i = inactive; . = no result given.

SMILES	CHOP UPR activ	Mdm2-MdmX inh	B2AR ag	XBP1 UPR activ	Dynein transport	Mdm2 ligase inh	Mdm2 MdmX conf	Full FLuc ctr
Cc1ccccc1-c1cccc([C@@H]2C[C@H]3C(CN2)CON3C)c1 (stereo partly specified)	.	.	16	.	.	.	.	.
CCOC(=O)c1c2c(n(C)c1C)C(=O)C(=O)c1ccc(Br)cc1-2	-7	95*	-2	-4	0.28	.	98*	48*
Cc1ccc(-c2cc(-c3ccccc3)nc(Cl)n2)cc1	3	11	1	-2	-0.92	8	.	.
O=C1[C@@H]2[C@H](C(=O)N1CC(O)COCc1ccccc1)C1C=C[C@H]2C1 (stereo partly specified)	.	.	-7	.	.	.	.	.
O=C1CCNCCN1[C@H](CO)c1ccccc1	0	-8	10	1	.	.	.	.
COc1ccc(NC(=O)/C(=C\c2cc(OC)c(OC)cc2[N+](=O)[O-])NC(=O)c2ccccc2)cc1	-2	52*	-1	-6	-0.05	-4	-11	.
CCOc1ccccc1N1CCN(C(=O)c2c(-c3c(F)cccc3Cl)noc2C)CC1	2	29	7	-7	.	.	.	.
O=C(CCN1C(=O)/C(=C/c2ccc(Cl)cc2)SC1=S)NC1C=CS(=O)(=O)C1 (stereo unspecified)	0	59*	10	0	.	.	36	.
COc1cccc(CN(C)C(=O)Cc2c[nH]c3ccccc23)c1	3	-3	0	1	.	.	.	.
CCCSc1nsc(NC(=O)Nc2ccc(F)cc2F)n1	10	87*	13	4	.	.	59*	71*
C[C@@H]1COC(=O)[C@@H](NC(=O)OCC2c3ccccc3-c3ccccc32)C/C=C\C[C@@H](CC(=O)N(CCO)Cc2ccccc2)C(=O)N1	1	1	1	2	.	.	.	.
COc1ccc(-c2oc3ncnc(NCCCN(C)C)c3c2-c2ccc(OC)cc2)cc1	4	97*	22	11	.	.	42*	29
Cc1ccccc1-c1n[nH]c(=S)n1/N=C/c1c(C)nn(-c2ccccc2)c1C	-1	87*	-6	2	0.0086	-13	53*	103*
COc1ccc(CNC(=O)C[C@H]2C[C@H](C(=O)N(C(C)C)C(C)C)[C@@]3(C)c4[nH]c5cc(-c6ccco6)ccc5c4CCN3C2=O)cc1OC	4	15	6	3	.	.	.	.
CC(CCc1ccccc1)NC(=O)c1ccc(-n2cncn2)c([N+](=O)[O-])c1 (stereo unspecified)	0	13	-8	-3	.	.	.	.
CC1=Nc2ccccc2/C1=C\c1nc(-c2ccc(C(F)(F)F)cc2)oc1O	-1	-2	i	21	-4.4	-12	.	.
C[C@@]12C(=O)Nc3ccc(Cl)cc3C(=O)N1[C@H]1c3cc(Cl)ccc3OC[C@@H]1[C@@H]2c1ccccc1	2	53*	2	0	.	.	14	.
CN(C)S(=O)(=O)c1ccc(-c2csc(N/N=C/c3ccco3)n2)cc1	2	72*	25	-5	0.57	-20	36	.
Cc1ccc(N(Cc2ccccc2)C(=O)Cc2ccc(S(=O)(=O)N3CCOCC3)s2)cc1	4	7	4	-1	.	.	.	.
CCOc1ccc(N(C(=O)/C=C/C(=O)Nc2cc(C)on2)C(C(=O)NC2CCCC2)c2ccccc2C)cc1 (stereo unspecified)	3	81*	-7	-2	-2.1	8	77*	27
Cc1nnc(SCC(=O)NC2CCCC(C)C2C)n1N (stereo unspecified)	-1	10	0	0	.	.	.	.
C/C(=N\NC(=O)COc1cccc(C)c1)c1ccc2ccccc2c1O	1	52*	7	-1	.	.	61*	34
Cc1noc(C)c1S(=O)(=O)N(C)C[C@H]1Oc2c(cccc2N(C)C)C(=O)N([C@H](C)CO)C[C@@H]1C	0	-25	-9	-2	.	.	.	.

Bioassay records deposited in PubChem BioAssay by several laboratories.
